Compound activity (PubChem)
PGC1a acetyl inh – inhibitors of PGC1a acetylation signal, primary screen, cell-based, U2OS, AlphaScreen, inhibitor mode; AlphaScreen anti-acetyl-lysine; with virally co-expressed GCN5 acetyltransferase; inhibition, % at 15.6 µM; 0.17% of 350,000 active;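 active = every replicate shows inhibition of at least 40%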
Ecoli rRNA inh – reduced GFP signal of wild-type E. coli, primary screen, bacterial rRNA inhibitor project, GFP/RFP fluorescence, OD600, single point | E. coli WT GFP vs humanized-ribosome RFP mutants, 24 h; hits give low values; DMSO median 0, no signal -100 | GFP signal change (wild-type ribosome), % (no concentration beside the values) | 1.6% of 350,000 active;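 active = significant combined selectivity score with lowered wild-type GFP, culture density cut under 30%, mutant RFP and density less affected; inactive = any of these conditions unmet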
HIV Env fusion – inhibitors of HIV-1 Env-driven cell-cell fusion, primary screen, HeLa-JRFL effector, CEM21 target cells, luciferase. AID 651610, 2012. inhibition, % at 12.3 µM. 1.1% of 360,000 active;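 active = mean replicate inhibition score of at least 50 and every replicate individually at or above 50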
Cneo AK release – Cryptococcus neoformans cell lysis inducers, primary screen, AK release luminescence, single concentration; C. neoformans lysis, adenylate kinase release luminescence, 4 h; normalised: neutral wells 0, clomiphene wells 100; 0.2% of 360,000 active; AID 651654, 2012; lysis activity, % at 15 µM;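 active = mean lysis activity across replicates of at least 80%, whatever share of replicates individually reach that level; inactive = mean lysis activity below 80%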
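Material – Cryptococcus neoformans yeast cells · Quantity – 5 × 10^6 yeast cells/mL · Buffer or medium – YPD medium · Compound – single dose · Timing – 4 h static compound exposure, 37 °C, read 1 h post-reagent · Signal – adenylate kinase release luminescence · Read-out basis – lysis from increased AK signal · Benchmarks – Clomiphene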
ERAP1 inh – human ERAP1 aminopeptidase inhibitors, primary screen, biochemical, single point, plate reader. Endoplasmic reticulum aminopeptidase 1 (Homo sapiens), Q9NZ08. recombinant ERAP1, Leu-AMC fluorescence, 60 min. inhibition, % at 10.7 µM. 0.15% of 340,000 active. AID 652197, 2013;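 active = mean replicate inhibition of at least 30%, or all replicates individually reaching that 30% level; inactive = mean below 30% and not every replicate reaching it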
FGF22 binding – binders of human FGF22 protein, primary screen, FGF22 synaptogenesis inhibitor project, biophysical, thermal shift, single point | Fibroblast growth factor 22 (Homo sapiens), Q9HCT0 | recombinant FGF22 thermal shift, SYPRO orange fluorescence; percent of sucrose octasulfate shift, DMSO zero | activity (Tm shift, normalised), % at 9.99 µM | 1.5% of 340,000 active | AID 651658, 2012;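 active = mean Tm shift, scaled 0 neutral to 100 positive control, at about 1.3% or above, every replicate too, limit read from the data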
Target sequence (Q9HCT0 whole entry, looked up): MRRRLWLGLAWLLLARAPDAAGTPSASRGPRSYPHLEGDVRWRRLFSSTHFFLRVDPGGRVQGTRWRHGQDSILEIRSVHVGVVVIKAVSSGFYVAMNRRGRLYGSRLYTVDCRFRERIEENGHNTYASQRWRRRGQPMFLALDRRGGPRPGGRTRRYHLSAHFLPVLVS
Hits are given with their value; - = inactive; ? = inconclusive; . = no result shown; [ ] = another dose, or the depositor's remark. Hits are enriched below; roughly 3.5% of the tested compounds scored in any of these assays.

SMILES	PGC1a acetyl inh	Ecoli rRNA inh	HIV Env fusion	Cneo AK release	ERAP1 inh	FGF22 binding
Nc1nc(Cl)cc(N2CCCC2)n1	-	-	-	-	-	-
CC(=O)C1CCC2C3CC(C)C4(O)CC(=O)CCC4(C)C3C(O)CC12C (stereo unspecified)	-	-	-	-	-	-
Cc1ccc(C)c(NC(=O)CSc2c(C)n[nH]c2C)c1	-	-55.0	-	-	-	-
NC(=O)C[N+]1(CC#CC(O)(c2ccccc2)c2ccccc2)CCCC1	-	-	-	.	47.3	4.0
c1csc(-c2nc3ccccn3c2NC2CCCCC2)c1	-	-	-	.	-	-
COC(=O)C1CCN(C(=O)Cc2ccccc2OC)CC1	-	-	-	.	-	43.1
Cc1cccc(C)c1-n1cccc1/C=C1/C(=N)N2C(=NC1=O)SN=C2S(C)(=O)=O	.	-	-	.	-	43.7
CCOc1cc(/C=C2\SC(=N)N(c3nonc3N)C2=O)ccc1OCCN1CCOCC1	-	-	-	.	-	1.5
FC(F)Sc1ccc(NC(=S)NCc2ccccc2)cc1	-	-	-	-	-	43
CCN(CC)S(=O)(=O)c1cc(NC(=O)c2n[nH]c(=O)c3ccccc23)ccc1C	-	-	-	-	-	-
COc1cc(/C=C/C(=O)OCC(=O)N2CCC(Cc3ccccc3)CC2)ccc1O	.	-31.6	-	-	-	-
S=C(c1ccc(-c2cccc(Cl)c2)o1)N1CCCCC1	-	-29	-	.	-	-
COc1ccc(-c2nc3ccc(C)cn3c2Cc2ccsc2)cc1OC	-	-	.	-	-	-
CCCc1nc2ccccc2n1CCOc1ccccc1	-	.	-	-	.	.
COc1ccc([C@@H]2[C@@H](C)N(c3ccccc3)c3ccccc3C(=O)N2Cc2ccccc2)cc1	-	-	-	-	-	43.5
O=S1(=O)CC(c2ccccc2)=NN=C(c2ccccc2)C1	.	-	-	.	-	44
Nc1cc(C(=O)OCC(=O)N2CCCC2=O)ccc1Cl	.	-	66	-	-	-
C/C(=N/NC(=O)c1sc(NS(=O)(=O)c2ccc(C)cc2)nc1C)c1sc(N)nc1C	.	-	-	.	-	43.4
COc1ccc(Cl)cc1-n1c(=S)sc2c(=O)[nH]c(SCC(=O)C(C)(C)C)nc21	-	-23.5	-	-	-	-
CSc1cccc(NC(=O)c2ccc(CN3CCc4ccccc4C3)cc2)c1	-	-23.2	-	-	-	-
COc1cccc(Cn2c(NCc3ccco3)nc3c2c(=O)n(C)c(=O)n3C)c1	.	.	75	.	.	.
Cn1c(=O)c2c(nc(NCCNC(=O)c3ccco3)n2Cc2ccc(F)cc2)n(C)c1=O	.	-	-	-	-	1.8
COC(=O)c1ccc(COC(=O)Cc2n[nH]c(=O)c3ccccc23)cc1	.	-	-	.	-	-
CO[C@H]1O[C@H](CO)[C@@H](OC(=O)Nc2ccc3c(c2)OCO3)[C@@H]2OC(=O)[C@@H](Cc3ccccc3)C/C=C/C[C@H](Cc3ccccc3)C(=O)O[C@@H]12	-	.	-	-	-	-
COc1ccc([Si](C)(C)[C@H]2[C@H](CCn3cc(CCO)nn3)O[C@@]3(C(=O)N(Cc4ccc(N5C(=O)c6cccc7cccc5c67)cc4)c4ccccc43)[C@@H]2C)cc1	-	.	-	-	-	-
SMILES	PGC1a acetyl inh	Ecoli rRNA inh	HIV Env fusion	Cneo AK release	ERAP1 inh	FGF22 binding
Cc1ccc2nc(NC(=O)Cc3cccs3)sc2c1	-	.	-	-	.	.
O=C(Nc1ccc(Cl)cc1)c1cc2c(cc1O)[nH]c1ccccc12	-	-	62.3	-	-	-
Cc1ccc(-c2ccc3c(c2)O[C@H](CN(C)Cc2ccc(F)cc2)[C@H](C)CN([C@H](C)CO)S3(=O)=O)cc1	-	-	.	90	-	-
CC(C)(C)n1ncc2c(=O)n(Cc3cccc(Cn4cnc5c(cnn5C(C)(C)C)c4=O)c3F)cnc21	.	-	92.4	-	-	-
COc1ccccc1CNC(=O)CCNS(=O)(=O)c1cccc2nsnc12	-	-	.	-	-	-
COc1ccc(OC(=O)c2ccncc2)cc1	-	.	-	-	.	.
Nc1nnc(SCC(=O)Nc2cccnc2Cl)s1	-	-	-	-	-	-
Cc1[nH]nc(-c2ccc(O)cc2O)c1Oc1ccccc1	-	-13	.	-	-	-
O=C(NCC1CC1)Nc1ccccc1	-	-	-	-	-	-
COc1cccc(NC(=O)CSc2nnc(Cc3cccs3)n2-c2ccc(C)cc2)c1	-	.	84.2	-	.	.
O=C(COc1ccccc1C(=O)O)Nc1ccc(SC(F)F)cc1	-	-	-	-	-	43
COc1cc(/C=C2\SC(N3CCCCC3)=NC2=O)cc(OC)c1OC	.	-28.0	-	.	-	-
COCCN(C)C(=O)CC1C(=O)NCCN1CC(c1ccccc1)c1ccccc1 (stereo unspecified)	.	.	-	.	-	44.4
COc1cc(NS(=O)(=O)c2ccc(N)cc2)nc(OC)n1	?	-	-	-	-	-
O=S(=O)(Nc1cccc(-n2cnnn2)c1)c1ccc(Cl)nc1	-	-	-	-	-	-
CCC(=O)N(C)C[C@H]1Oc2cc(/C=C/c3ccccc3)ccc2S(=O)(=O)N([C@@H](C)CO)C[C@H]1C	-	-	59.0[16.7 µM]	-	-	-
Cc1ccc(Cn2c(=O)sc3ccccc3c2=O)cc1	-	.	.	-	.	.
CC1(C(=O)NCc2ccccc2)CCC(=O)N1C1CCN(Cc2ccccc2)CC1 (stereo unspecified)	.	.	?	.	-	-
CCn1c2ccccc2c2cc(/C=N/NC(=O)c3ccccc3)ccc21	?	.	-	-	.	.
CC(=O)c1ccc(N(C(=O)c2ccco2)C(C(=O)NC2CCCC2)c2ccc(N3CCOCC3)cc2)cc1 (stereo unspecified)	-	-	-	-	-	44
COC(=O)c1sccc1NC(=O)CC1C(=O)NCCN1C(=O)Nc1cc(Cl)ccc1OC (stereo unspecified)	-	-22	-	-	-	-
COc1cc(C(=O)O/N=C2/C=CC(=O)C(C)=C2C)cc(OC)c1OC	-	.	.	-	.	.
COc1ccc2c3c([nH]c2c1)[C@H](CO)N(Cc1ccccc1OC)CC31CN(C)C1	-	-	.	.	53	-
